CHOP inhibitor: CHOP inhibition in unfolded protein response; CHO-K1 CHOP-promoter luciferase, tunicamycin-induced, 15-18 h; inhibition, % at 10 µM; 3.8% of 220,000 active; AID 2732;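 active means compounds that reduced the stress-induced luciferase reporter signal by more than about 70% of percent inhibition, limit read from the data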
L major viab: Leishmania major promastigote growth inhibition. inhibition, % at 10 µM. Leishmania major promastigotes, resazurin fluorescence viability. AID 1063. 9% of 200,000 active;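 further: promastigotes grown with compound for 44 hours at 28 °C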
Arbovirus anti: arbovirus infection inhibition; inhibition, % at 10 µM; arbovirus infection cell-based antiviral screen; 0.37% of 200,000 active; in the data active means inhibition above about 30%
PKD1 inh: inhibitors of human PKD1 kinase; PKD1 kinase fluorescence polarization assay; AID 797; inhibition, % (no concentration beside the values); 0.056% of 200,000 active; Q15139
Rad51 HR inh: blocks human Rad51 in homologous recombination; 0.085% of 200,000 active; inhibition, % at 10 µM; AID 1385; hRad51 DNA strand exchange, fluorescence dequenching; Q06609;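 active means inhibition above 40% at the single screening dose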
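Test system: preformed human Rad51 ssDNA filaments; also added: Donor/quencher-labelled 47-bp dsDNA substrate; doses: 10 µM final, single point; times: 37 °C 15-min filament assembly, 30-min compound preincubation, 15-min exchange; detection: FRET fluorescence dequenching, excitation 485 nm, emission 520 nm; read-out basis: Fluorescence-based percent inhibition, control- and blank-normalised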
Wee1 stabilizer: blocks degradation of human Wee1 kinase; HeLa Luc-Wee1K328M stability, luciferase luminescence; 100% = proteasome inhibitor MG132 effect; reporter increase, % at 5 µM; 1.2% of 220,000 active; AID 1321;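 active means activation above the mean of all tested compounds plus 3 SD, set per screening run, cut at about 8.8% in these data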;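 further: cells exposed to compound for 20 h before luminescence read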
Numbers stand for hits; . = inactive; / = not tested or not shown. Hits are enriched below; roughly 12% of the tested compounds scored in any of these assays. Unless noted, no stated cut-off is given here; in the data, active means inhibition above about 50%; inactive means the rest.

SMILES	CHOP inhibitor	L major viab	Arbovirus anti	PKD1 inh	Rad51 HR inh	Wee1 stabilizer
Cc1ccn2cc(-c3ccc(NS(=O)(=O)c4ccccc4)cc3)nc2c1	.	92	.	.	.	.
CCn1c(O)c(C2=c3ccccc3=NC2=O)c2cc(Br)ccc21	.	100	.	.	.	.
CCC(C)(C)n1nnnc1C(c1ccc(C)cc1)N1CCCC1 (stereo not drawn)	.	65	.	.	.	.
COc1ccc(Nc2nc(C)nc3c2nnn3Cc2ccccc2)cc1OC	.	.	.	.	.	.
CCC(C)(C)n1nnnc1C(c1cccc(C#N)c1)N1CCN(c2cccc(C)c2C)CC1 (stereo not drawn)	.	76	.	.	.	.
O=[N+]([O-])c1cc(/C=N/N2CCCCC2)ccc1Cl	.	.	.	.	.	.
COCCNCc1nc2sc(C)c(-c3ccccc3)c2c(=O)[nH]1	.	/	/	/	.	.
CC(C)=CCN1CCN(Cc2nc(-c3ccc(F)cc3)cs2)CC1CCO (stereo not drawn)	.	/	/	/	.	.
Cc1ccn(CCC(=O)N2CCCC(CCC(=O)N3CCN(c4ccccn4)CC3)C2)n1 (stereo not drawn)	.	.	.	.	.	.
FC(F)(F)c1cnc(COc2ccc(Cl)cc2Cl)c(Cl)c1	.	/	/	/	/	.
CCOc1cc(/C=N/NC(=O)CSc2nncn2C)ccc1OCc1ccccc1	.	.	.	.	.	.
O=C(CSc1nc2c(cnn2-c2ccccc2)c(=O)[nH]1)N1CCOCC1	.	.	.	.	.	.
COc1ccc(-c2c(S(=O)(=O)c3ccccc3)cnn2-c2ccccc2)cc1	.	59	.	.	.	.
COc1ccc(C[C@H]2CN3C(=NC[C@H]3Cc3ccccc3)N2CCNC(=O)CCC2CCCCC2)cc1	.	76	.	.	.	.
CCCC/C(=N\NC(=O)c1ccc(Br)o1)c1ccccc1	.	89.3	.	.	.	.
CC(C)(C)c1ccc(/C=N/n2cnnc2)cc1	.	.	.	.	.	.
CCOC(=O)C1=C(O)C(=O)N(C2CCCCC2)C1	.	/	/	/	.	.
Cc1ccc(NC(=S)NCCc2ccccc2)c(C)c1	.	80.2	.	.	.	.
CC(C)(C)NC(=S)NC(C)(C)C	.	/	/	/	.	.
CC(C)c1ccccc1OCCCCCNCCO	.	91.2	.	.	.	.
CC(C)c1ccccc1-n1c(SCc2cc(=O)oc3ccc4ccccc4c23)nnc1-c1cccnc1	.	54	.	.	.	.
Cc1ccc(S(=O)(=O)N(C)C)cc1NC(=O)C(C)OC(=O)/C=C/c1cccs1 (stereo not drawn)	.	/	/	/	.	.
CC1(C)CC(C)(O)P(=O)(c2ccccc2)O1 (stereo not drawn)	.	.	.	.	.	.
CCCCCN(C(=O)NC(=O)Nn1cnnc1)S(C)(=O)=O	.	.	.	.	.	9.9
Fc1ccc(-c2csc(/C=C/c3ccc4c(c3)OCO4)n2)cc1	.	.	.	.	.	.
SMILES	CHOP inhibitor	L major viab	Arbovirus anti	PKD1 inh	Rad51 HR inh	Wee1 stabilizer
CCOC(=O)C1=C(C)NC(C)=C(C(=O)OCC)C1c1cc(N)ccc1OC(F)F	.	55	.	.	.	.
O=C(NCCOC12CC3CC(CC(C3)C1)C2)c1cccc(Br)c1	.	94	.	.	.	.
COc1ccc(-n2c(C)cc(C(=O)CCl)c2C)cc1	.	100.6	.	.	.	.
Cc1ccc(C(NC(=O)NCCCN2CCOCC2)=C(Cl)Cl)cc1F	.	81.3	.	.	.	.
O=[N+]([O-])c1ccc(S(=O)(=O)NCCc2ccncc2)cc1	.	.	.	.	.	.
O=C(NNS(=O)(=O)c1ccccc1[N+](=O)[O-])c1ccccc1[N+](=O)[O-]	.	.	.	.	.	.
CC(CCc1ccccc1)NC(=O)CN1CCN(c2ccccc2)CC1 (stereo not drawn)	.	.	.	.	.	.
COc1ccc(O)c(C(=O)C2c3ccccc3C(=O)N2c2ccc(C)cc2)c1 (stereo not drawn)	.	/	/	/	.	.
COc1ccc(OC)c(-c2nc(C(N)=O)c3[nH]c(=O)n(-c4ccc(F)cc4)c3n2)c1	.	.	.	.	.	.
O=C1CC(c2cc([N+](=O)[O-])ccc2Cl)c2c(ccc3ccccc23)N1 (stereo not drawn)	.	92	.	.	.	.
O=C(NCc1csc2ccccc12)Nc1cc(Cl)cc(Cl)c1	86	/	/	/	.	.
O=S(=O)(Cc1cccc(C(F)(F)F)c1)c1ncn[nH]1	.	.	.	.	.	.
OCCC1CN(Cc2cnc(-c3cccc4ccccc34)nc2)CCN1C1CCCCC1 (stereo not drawn)	.	.	.	.	.	.
CCCn1c(SCC(=O)N2N=C3/C(=C/c4ccc(OC)cc4)CCCC3C2c2ccc(OC)cc2)n[nH]c1=O (stereo not drawn)	71	92	.	.	.	.
